Compound activity as filed in PubChem.
RanGTP-Impb inh = disruptors of Ran-importin-beta complex formation – biochemical, FRET, CFP-Ran, YFP-importin-beta, homogeneous, primary screen; hit rate 1.1% among 300,000; AID 2216; cell-free CFP-Ran/YFP-importin-beta FRET ratio; inhibition, % (test concentration not listed);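 active means more than half of the replicate wells show a fall in the fluorescence ratio signal beyond about 16%, limit read from the data, passing the limit was not always enough; inconclusive means exactly half of the replicate wells pass the set limit; inactive means fewer than half of replicates pass the limit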
Runt-SMMHC FRET = inhibitors of human RUNX1 Runt domain binding to CBFb-SMMHC. AID 1434. Q01196+Q13951. hit rate 0.74% among 220,000. Cerulean-Runt/Venus-CBFb-SMMHC FRET ratio 530/480, 1 h. inhibition, % at 20 µM;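 active means mean inhibition across duplicate retests at 20 µM reaching about 50%, limit read from the data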;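 further: inhibitors lower the FRET ratio by blocking Runt binding to CBFb-SMMHC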
p97 inhibitor = blocks human p97 ATPase activity; inhibition, % at 8 µM; hit rate 0.42% among 220,000; recombinant p97 ATPase, Kinase-Glo ATP luminescence, 3 h; P55072; in the data active means inhibition above about 15%
Target sequence (P55072 whole entry, looked up): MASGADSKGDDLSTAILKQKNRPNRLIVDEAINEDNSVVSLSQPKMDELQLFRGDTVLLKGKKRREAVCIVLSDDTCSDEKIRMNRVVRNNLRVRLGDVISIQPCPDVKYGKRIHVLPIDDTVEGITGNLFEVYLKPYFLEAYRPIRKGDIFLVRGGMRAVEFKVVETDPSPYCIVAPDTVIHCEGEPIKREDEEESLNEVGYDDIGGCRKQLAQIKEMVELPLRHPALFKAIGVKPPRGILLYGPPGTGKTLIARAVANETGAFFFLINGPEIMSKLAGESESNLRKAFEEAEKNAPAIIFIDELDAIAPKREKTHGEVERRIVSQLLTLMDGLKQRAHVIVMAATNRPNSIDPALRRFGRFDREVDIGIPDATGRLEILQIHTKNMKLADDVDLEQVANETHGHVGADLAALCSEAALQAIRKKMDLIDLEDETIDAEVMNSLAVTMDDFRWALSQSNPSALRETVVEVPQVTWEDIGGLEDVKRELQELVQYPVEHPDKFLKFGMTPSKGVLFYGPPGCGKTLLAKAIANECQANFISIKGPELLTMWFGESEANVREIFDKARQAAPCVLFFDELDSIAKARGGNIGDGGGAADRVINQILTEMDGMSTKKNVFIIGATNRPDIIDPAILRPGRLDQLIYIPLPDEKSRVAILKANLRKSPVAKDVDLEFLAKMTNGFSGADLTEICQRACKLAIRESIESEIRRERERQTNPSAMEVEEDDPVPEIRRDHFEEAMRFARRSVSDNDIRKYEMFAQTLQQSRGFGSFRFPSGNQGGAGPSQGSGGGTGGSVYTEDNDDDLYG
TbHK1 inh = blocks Trypanosoma brucei hexokinase 1 activity. recombinant TbHK1, G6PDH-coupled NADH A340. inhibition, % at 10 µM. hit rate 0.11% among 220,000. AID 1430;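 active means inhibition of 50% or more in the single-dose primary screen; inactive means inhibition below 50%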
Runt-CBFb FRET = Runt domain-CBFb interaction inhibition. Q01196+Q13951. Cerulean-Runt/Venus-CBFb FRET ratio 530/480, 1 h. inhibition, % at 20 µM. hit rate 0.46% among 220,000. AID 1496;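 active means inhibition over about 50% at 20 µM in the single-dose screen, limit read from the data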
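Measured by: fluorescence energy transfer, 422 nm excitation, 530/480 nm emission; Assay system: Cerulean-Runt domain; Medium: Tris pH 7.5 buffer with BSA; Measure: loss of energy transfer signal; Controls: 5 µM unlabeled CBFb as full-inhibition high control; Incubation: protein complex preformed 1 h, compound exposure 1 h, room temperature, dark.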
Hck-Nef inh = human Hck-Nef kinase inhibition; P08631; Recombinant Hck-YEEI plus Nef, Z-Lyte FRET kinase assay; inhibition, % at 20 µM; hit rate 0.68% among 220,000;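 active means Hck-Nef kinase inhibition above about 50%, limit read from the data; inactive means inhibition below that limit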
YIC FRET counter = counter-screen for RanGTP-importin-beta inhibitors: YIC FRET probe; shares compounds with RanGTP-Impb inh; Purified YIC probe, intramolecular FRET ratio YFP/CFP; IC50, µM; hit rate 40% among 1,000;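 active means fitted half-maximal inhibitory concentration no more than tenfold above the top dose tested; inconclusive means flat fit with 30 to 70% activity, or poor fit; inactive means half-maximal concentration beyond tenfold above the top dose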
Of the large screens only hits and unclear results are named; the others gave an inactive call (follow-up assays come after a bar, where shown). This is a sample that favours compounds with a hit; in the whole collection about 2.1% have one here.

CCOC(=O)C1=C(C)NC2=C(C(=O)C(C(=O)OCC)C(c3cccc(OC)c3)C2)C1c1ccccn1 (stereo unspecified)	RanGTP-Impb inh 26.3, Runt-SMMHC FRET 88.8 | YIC FRET counter 21.4
O=C(CSc1nnc(CNC(=O)c2cccs2)o1)NC1CCCCC1	none
CCOC(=O)C1=C(C)NC2=C(C(=O)C(C(=O)OCC)C(c3ccc(OC)cc3)C2)C1c1ccccn1 (stereo unspecified)	RanGTP-Impb inh 18.0, Runt-SMMHC FRET 74.7 | YIC FRET counter 27.5
CC1CCN(c2cc(=O)n(C3CCCCC3)c(=O)[nH]2)CC1	RanGTP-Impb inh 31 | YIC FRET counter inactive
CCCOc1ccc(C2C(C(=O)OC)=CN(CCOC)C=C2C(=O)OC)cc1	RanGTP-Impb inh 25, Runt-CBFb FRET 88, Hck-Nef inh 56 (not shown: Runt-SMMHC FRET) | YIC FRET counter 17
CCc1nc(N)c(C#N)c(-c2ccc(F)cc2)c1C	RanGTP-Impb inh 22.8 | YIC FRET counter inactive
CCCCN1C=C(C(=O)OC)C(c2ccccc2C(F)(F)F)C(C(=O)OC)=C1	RanGTP-Impb inh 94, Runt-SMMHC FRET 62, Runt-CBFb FRET 67
CCc1nc(N)c(C#N)c(-c2cccnc2)c1C	none (no result: RanGTP-Impb inh)
COC(=O)[C@H](CC(C)C)NC(=O)N1CCN(c2cccc(C(F)(F)F)c2)CC1	none
O=C(O)/C=C/C(=O)Nc1ccc2c(c1)NC(=O)CO2	RanGTP-Impb inh 33.9 | YIC FRET counter inactive
COc1cc(NC(=O)CN2C(=O)CN(C)C2=O)c(C)cc1[N+](=O)[O-]	none
CC1CCN(c2ccc([N+](=O)[O-])cn2)CC1	none
COc1ccc2cc(CCN3C(=O)c4ccccc4C3=O)c(=O)[nH]c2c1	RanGTP-Impb inh 20.4 | YIC FRET counter inactive
CN(C)C(=O)C1C2NC(=S)N(c3ccc(Cl)cc3)C1(C)Oc1ccc(Cl)cc12 (stereo unspecified)	none
CCOC(=O)C1=C(C)NC2=C(C(=O)C(C(=O)OCC)C(c3ccccc3OC)C2)C1c1ccccn1 (stereo unspecified)	RanGTP-Impb inh 18.3, Runt-SMMHC FRET 83.2 | YIC FRET counter 23.2
CCN1CCN(Cc2ccc(NC(=O)c3cc(NC(=O)c4ccno4)cc(OC)c3)cc2C(F)(F)F)CC1	none (no result: p97 inhibitor)
Cc1cc(C)c2[nH]c(=O)c(CN(CC3CCCO3)C(=S)Nc3ccccc3)cc2c1 (stereo unspecified)	none
Cc1ccc(OCc2nnc(SCC(=O)CC(=O)Nc3ccccc3)o2)cc1	RanGTP-Impb inh 27 | YIC FRET counter inactive
COC(=O)c1ccccc1NC(=O)N1CCCC1	none (no result: RanGTP-Impb inh)
CCOC(=O)/C(=N\Nc1ncnc2ccccc12)c1ccc(C)cc1	none (no result: Runt-SMMHC FRET, p97 inhibitor, TbHK1 inh, Runt-CBFb FRET, Hck-Nef inh)
Cc1c(C#N)c(NC(=O)CCl)n(Cc2ccccc2)c1C	RanGTP-Impb inh 23.1 | YIC FRET counter inactive
O=C(O)/C=C/C(=O)Nc1ccc(Cc2ccc(NC(=O)/C=C/C(=O)O)cc2)cc1	none
O=C(NC1CC1)c1ccc2c(Cl)c3c(nc2c1)CCCC3	RanGTP-Impb inh 17.5 | YIC FRET counter inactive
COc1ccc(NC(=O)Nc2ccc(F)c(F)c2)c(OC)c1	none
COc1ccc(OC)c(S(=O)(=O)n2ccnc2C)c1	RanGTP-Impb inh 27.0 | YIC FRET counter inactive
Cc1cccc(C)c1NC(=O)C1c2cccc[n+]2CC(=O)N1Cc1cccs1 (stereo unspecified)	RanGTP-Impb inh 23.0 | YIC FRET counter inactive
N#Cc1c(N)nc2c(c1-c1ccc(F)cc1)CCC2	RanGTP-Impb inh 20.9 | YIC FRET counter 9.91
CCN1CCN(Cc2ccc(NC(=O)c3ccc(C)c(/C=C/c4cnc(Nc5cc(N6CCNCC6)nc(C)n5)cn4)c3)cc2C(F)(F)F)CC1	RanGTP-Impb inh 31.0 (no result: Runt-SMMHC FRET, p97 inhibitor, TbHK1 inh, Runt-CBFb FRET, Hck-Nef inh) | YIC FRET counter 17.1
O=C1COc2ccc(C(=O)/C=C/c3ccccc3)cc2N1	none
CCN1CCc2c(sc(N)c2C#N)C1	RanGTP-Impb inh 34, Runt-SMMHC FRET 110 | YIC FRET counter 18
CCOC(=O)C/C(=N\Nc1ncnc2ccccc12)c1ccccc1	RanGTP-Impb inh 23.1 (no result: Runt-SMMHC FRET, p97 inhibitor, TbHK1 inh, Runt-CBFb FRET, Hck-Nef inh) | YIC FRET counter inactive
O=C(Nc1cccc([N+](=O)[O-])c1)C1CCN(C(=O)Cc2ccccc2)CC1	none (no result: Runt-SMMHC FRET, p97 inhibitor, TbHK1 inh, Runt-CBFb FRET, Hck-Nef inh)
N#Cc1c(N)sc(=S)c2c1CCN(Cc1ccccc1)C2	none (no result: RanGTP-Impb inh, p97 inhibitor, TbHK1 inh, Hck-Nef inh)
COc1cc(NC(=O)Cn2ncc(Cl)c(Cl)c2=O)c(C)cc1[N+](=O)[O-]	RanGTP-Impb inh 27 | YIC FRET counter inactive
CC(=O)N1CCc2c(sc(NC(=O)Cc3ccc(F)cc3)c2C(N)=O)C1	none (no result: Runt-SMMHC FRET, p97 inhibitor, TbHK1 inh, Runt-CBFb FRET, Hck-Nef inh)
Cc1ccc2cc(CN(CC3CCCO3)C(=S)Nc3ccccc3)c(=O)[nH]c2c1C (stereo unspecified)	RanGTP-Impb inh 17.8 | YIC FRET counter inactive
COc1cccc(C=Nc2ccccc2C(=O)Nc2nccs2)c1OC	Runt-SMMHC FRET 51.5
O=c1cc(N2CCC(Cc3ccccc3)CC2)[nH]c(=O)n1C1CCCCC1	RanGTP-Impb inh 22 | YIC FRET counter inactive
CC(C)CCN(CCC(C)C)CC(O)Cn1c2ccccc2c(=O)c2ccccc21 (stereo unspecified)	RanGTP-Impb inh 57, Runt-SMMHC FRET 82, Runt-CBFb FRET 107, Hck-Nef inh 117 | YIC FRET counter 3.7
CO/N=C\c1cc(C(=O)c2ccc(Cl)cc2Cl)cn1C	RanGTP-Impb inh 31.6 | YIC FRET counter inactive
Clc1ccc(/C=C\c2nccc3c2[nH]c2ccccc23)cc1	RanGTP-Impb inh 27.9 | YIC FRET counter 8.61
Cc1ccc(-c2csc(-c3c[nH]c4ccccc34)n2)c(C)c1	none
CC(=O)N1CCc2c(sc(NC(=O)c3ccc([N+](=O)[O-])o3)c2C#N)C1	none
O=C(NC1=NCCS1)c1ccccc1OCc1ccc(F)cc1	none
O=C(Cc1cc(=O)oc2cc(O)ccc12)N[C@@H](Cc1c[nH]c2ccccc12)C(=O)O	RanGTP-Impb inh 21 (no result: Runt-SMMHC FRET, p97 inhibitor, TbHK1 inh, Runt-CBFb FRET, Hck-Nef inh) | YIC FRET counter inactive
CC1CN(c2nc3ccccc3nc2C(C#N)C(=O)OC2CCCCC2)CC(C)O1 (stereo unspecified)	RanGTP-Impb inh inconclusive
COc1ccc(Cn2c(-c3ccco3)nc3c(c(=O)c4ccccc4n3C)c2=O)cc1	none
CC(C)NC(=O)NC(=O)COC(=O)c1ccccc1O	RanGTP-Impb inh 16 | YIC FRET counter inactive
COc1ccc(C(=O)Nc2sc3c(c2C#N)CCN(C(C)=O)C3)cc1	RanGTP-Impb inh 42, Runt-SMMHC FRET 62 | YIC FRET counter inactive
O=C(NCCc1ccccn1)c1cc(-c2ccc(Cl)c(Cl)c2Cl)nc2ccccc12	none
CCOCCCNC(=O)c1c[nH]c2c(CC)cccc2c1=O	none
COC(=O)CCS(=O)(=O)c1ccc(Cl)c(Cl)c1	none
Cc1ccc(-c2c(C#N)c(N)nc3c2CCCC3)s1	RanGTP-Impb inh 21.6 | YIC FRET counter 27.1
